In ChEMBL document CHEMBL2069266, “An expeditious regioselective synthesis of novel bioactive indole-substituted chromene derivatives via one-pot three-component reaction” (2012):

Experiments:
Format in all cases: functional
Conditions in all cases: read-out: DIZ
Micrococcus luteus = experiment: Antibacterial activity against Micrococcus luteus at 12 ug/well after 24 hrs by agar well diffusion method
How it was run: (§1)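 Colonies subcultured from nutrient agar into nutrient broth, grown 37 °C for 18 h, then inoculated onto Mueller-Hinton agar plates (four plates). Wells cut with sterile 5 mm glass tube; […] of 100 µg/ml DMSO solution added per well; incubated 37 °C for 24 h before reading inhibition. Data from duplicate or triplicate experiments.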

Salmonella enterica = experiment: Antibacterial activity against Salmonella enterica at 12 ug/well after 24 hrs by agar well diffusion method; how it was run: as §1
Bacillus subtilis = experiment: Antibacterial activity against Bacillus subtilis at 12 ug/well after 24 hrs by agar well diffusion method; how it was run: as §1
Pseudomonas aeruginosa = experiment: Antibacterial activity against Pseudomonas aeruginosa at 12 ug/well after 24 hrs by agar well diffusion method; how it was run: as §1

With `NC1=C(C(=O)c2c[nH]c3ccccc23)C(c2ccc(C3C(C(=O)c4c[nH]c5ccccc45)=C(N)Oc4ccc5ccccc5c43)cc2)c2c(ccc3ccccc23)O1` (centres undefined) as the molecule, how does the zone of inhibition at 12 µg/disc (Micrococcus luteus) read?
Its zone of inhibition at 12 µg/disc is 7 mm.

What does the source list for `NC1=C(C(=O)c2c[nH]c3ccccc23)C(c2ccc(F)cc2)c2c(ccc3ccccc23)O1` (centres undefined)?
zone of inhibition at 12 µg/disc (Salmonella enterica): 6 mm; zone of inhibition at 12 µg/disc (Micrococcus luteus): 30 mm; zone of inhibition at 12 µg/disc (Bacillus subtilis): 11 mm

How did the zone of inhibition at 12 µg/disc (Salmonella enterica) turn out when `Cc1[nH]c2ccccc2c1C(=O)C1=C(N)Oc2ccc3ccccc3c2C1c1ccc(Cl)cc1Cl` (centres undefined) was run?
Its zone of inhibition at 12 µg/disc is 15 mm.

And the zone of inhibition at 12 µg/disc (Micrococcus luteus)?
Its zone of inhibition at 12 µg/disc is 50 mm.

What about the zone of inhibition at 12 µg/disc (Pseudomonas aeruginosa) of the same molecule?
The zone of inhibition at 12 µg/disc was 15 mm.

For `NC1=C(C(=O)c2c[nH]c3ccc(Br)cc23)C(c2ccc(Cl)cc2Cl)c2c(ccc3ccccc23)O1` (centres undefined), which zone of inhibition at 12 µg/disc (Micrococcus luteus) is on record?
The zone of inhibition at 12 µg/disc was 30 mm.

For `NC1=C(C(=O)c2c[nH]c3ccccc23)C(c2ccc(Br)cc2)c2c(ccc3ccccc23)O1` (centres undefined), which zone of inhibition at 12 µg/disc (Micrococcus luteus) is on record?
Its zone of inhibition at 12 µg/disc is 10 mm.

For `NC1=C(C(=O)c2c[nH]c3ccccc23)C(c2cccc([N+](=O)[O-])c2)c2c(ccc3ccccc23)O1` (centres undefined), which zone of inhibition at 12 µg/disc (Micrococcus luteus) is on record?
Its zone of inhibition at 12 µg/disc is 29 mm.

And the zone of inhibition at 12 µg/disc (Bacillus subtilis)?
Its zone of inhibition at 12 µg/disc is 8 mm.

What does the source list for `NC1=C(C(=O)c2c[nH]c3ccc(Br)cc23)C(c2ccc(C3C(C(=O)c4c[nH]c5ccc(Br)cc45)=C(N)Oc4ccc5ccccc5c43)cc2)c2c(ccc3ccccc23)O1` (centres undefined)?
zone of inhibition at 12 µg/disc (Micrococcus luteus): 30 mm; zone of inhibition at 12 µg/disc (Bacillus subtilis): 6 mm

How did the zone of inhibition at 12 µg/disc (Salmonella enterica) turn out when `NC1=C(C(=O)c2c[nH]c3ccc(Br)cc23)C(c2cccnc2)c2c(ccc3ccccc23)O1` (centres undefined) was run?
Its zone of inhibition at 12 µg/disc is 6 mm.

And the zone of inhibition at 12 µg/disc (Micrococcus luteus)?
Its zone of inhibition at 12 µg/disc is 11 mm.

Which zone of inhibition at 12 µg/disc (Salmonella enterica) does the source give for `CN(C)[C@@H]1C(O)=C(C(N)=O)C(=O)[C@@]2(O)C(O)=C3C(=O)c4c(O)cccc4[C@@](C)(O)[C@H]3C[C@@H]12` [TETRACYCLINE] here?
The zone of inhibition at 12 µg/disc was 7 mm.

What about the zone of inhibition at 12 µg/disc (Micrococcus luteus) of the same molecule?
The zone of inhibition at 12 µg/disc was 16 mm.

And the zone of inhibition at 12 µg/disc (Bacillus subtilis)?
The zone of inhibition at 12 µg/disc was 14 mm.

What about the zone of inhibition at 12 µg/disc (Pseudomonas aeruginosa) of the same molecule?
Its zone of inhibition at 12 µg/disc is 18 mm.

Which results are given for `COc1cccc(C2C(C(=O)c3c[nH]c4ccccc34)=C(N)Oc3ccc4ccccc4c32)c1` (centres undefined)?
zone of inhibition at 12 µg/disc (Micrococcus luteus): 35 mm; zone of inhibition at 12 µg/disc (Pseudomonas aeruginosa): 17 mm

How did the zone of inhibition at 12 µg/disc (Salmonella enterica) turn out when `NC1=C(C(=O)c2c[nH]c3ccccc23)C(c2ccc(Cl)cc2)c2c(ccc3ccccc23)O1` (centres undefined) was run?
Its zone of inhibition at 12 µg/disc is 17 mm.

What about the zone of inhibition at 12 µg/disc (Micrococcus luteus) of the same molecule?
Its zone of inhibition at 12 µg/disc is 8 mm.

How did the zone of inhibition at 12 µg/disc (Micrococcus luteus) turn out when `NC1=C(C(=O)c2c[nH]c3ccc(Br)cc23)C(c2ccc(Cl)cc2)c2c(ccc3ccccc23)O1` (centres undefined) was run?
The zone of inhibition at 12 µg/disc was 45 mm.

What about the zone of inhibition at 12 µg/disc (Bacillus subtilis) of the same molecule?
Its zone of inhibition at 12 µg/disc is 6 mm.

For `CC[C@H]1OC(=O)[C@H](C)[C@@H](O[C@H]2C[C@@](C)(OC)[C@@H](O)[C@H](C)O2)[C@H](C)[C@@H](O[C@@H]2O[C@H](C)C[C@H](N(C)C)[C@H]2O)[C@](C)(O)C[C@@H](C)C(=O)[C@H](C)[C@@H](O)[C@]1(C)O` [ERYTHROMYCIN], which zone of inhibition at 12 µg/disc (Salmonella enterica) is on record?
The zone of inhibition at 12 µg/disc was 8 mm.

And the zone of inhibition at 12 µg/disc (Micrococcus luteus)?
Its zone of inhibition at 12 µg/disc is 10 mm.

And the zone of inhibition at 12 µg/disc (Bacillus subtilis)?
Its zone of inhibition at 12 µg/disc is 12 mm.

And the zone of inhibition at 12 µg/disc (Pseudomonas aeruginosa)?
The zone of inhibition at 12 µg/disc was 10 mm.
